In ChEMBL document CHEMBL3576824, “Phenolic diterpenoid derivatives as anti-influenza a virus agents” (ACS Med Chem Lett, 2015):
Active and inactive are the calls of the source.

Columns and labels:
[1] = tested on: Influenza A virus; test: Antiviral activity against oseltamivir-sensitive Influenza A virus (A/Hong Kong/8/68(H3N2)) infected in MDCK cells assessed as protection against virus-induced cytocidal effect at 20 uM after 48 hrs by CellTiter-Glo assay relative to control; assay type: functional
How it was run: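 Same cytocidal protection assay in MDCK cells with H3N2 virus, tested at concentrations up to 20 μM. The read-out is the percent inhibition of viral cytocidal effect, with 50% used as the threshold.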

[2] = Cytotoxicity against MDCK cells assessed as reduction of cell viability; assay type: cell-based, Canis lupus familiaris; conditions: dog
How it was run: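 Uninfected MDCK cells. CC50 is the concentration (μM) that reduced cell viability by 50%.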

[3] = Metabolic stability in human plasma assessed as compound remaining at 1 uM after 2 hrs by reverse phase HPLC analysis; assay type: ADME, cell-free; conditions: read-out: Stability
How it was run: (§1)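 Compound incubated in 80% human plasma at 37 °C for varying times. Initial and remaining parent compound were quantified by reverse-phase HPLC. Benfluorex served as control. Data are averages of duplicate experiments.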

[4] = Metabolic stability in human plasma assessed as compound remaining at 1 uM after 10 mins by reverse phase HPLC analysis; assay type: ADME, cell-free; conditions: read-out: Stability; how it was run: as §1
[5] = tested on: Influenza A virus; test: Antiviral activity against oseltamivir-sensitive Influenza A virus (A/Hong Kong/8/68(H3N2)) assessed as inhibition of viral infectivity in MDCK cells at 10 uM after 6 hrs by FITC conjugated anti-NP antibodies/DAPI staining-based confocal microscopic analysis; assay type: functional, organism-based
How it was run: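 MDCK cells were infected at MOI = 1 in the presence of 10 μM compound for 6 h. Infected cells were stained with FITC-conjugated anti-NP antibody, with DAPI as nuclear stain, and imaged by confocal microscopy. Infected cells without compound served as control.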

Structure (SMILES) | Activity [1] | CC50 [2] | remaining at 2 h, 1 µM [3] | remaining at 10 min, 1 µM [4] | inhibition [5]
COC(=O)[C@@]1(C)CCC[C@]2(C)c3cc(OC(=O)CCC(=O)O)ccc3CC[C@@H]12 | <50% | > 40 µM | – | – | –
COC(=O)[C@@]1(C)CCC[C@]2(C)c3cc(OC)ccc3C(=O)C[C@@H]12 | <50% | > 40 µM | – | – | –
C[C@]1(C(=O)O)CCC[C@]2(C)c3cc(O)ccc3CC[C@@H]12 [PODOCARIC ACID] | <50% | 91.2 µM | – | – | –
COC(=O)[C@@]1(C)CCC[C@]2(C)c3cc(OC(=O)C(C)F)ccc3CC[C@@H]12 (stereo partly specified) | <50% | > 40 µM | – | – | –
COC(=O)[C@@]1(C)CCC[C@]2(C)c3cc(OCCC(=O)O)ccc3CC[C@@H]12 | <50% | > 40 µM | – | – | –
COC(=O)[C@@]1(C)CCC[C@]2(C)c3cc(OC(=O)C4CC4)ccc3CC[C@@H]12 | <50% | > 40 µM | – | – | –
C=CC(=O)Oc1ccc2c(c1)[C@@]1(C)CCC[C@](C)(C(=O)OC)[C@@H]1CC2 | <50% | > 40 µM | – | – | –
CNC(=O)[C@@]1(C)CCC[C@]2(C)c3cc(O)ccc3CC[C@@H]12 | <50% | > 40 µM | – | – | –
C[C@]1(C(=O)OCc2ccccc2)CCC[C@]2(C)c3cc(OC(=O)CCC(=O)O)ccc3CC[C@@H]12 | <50% | > 40 µM | – | – | –
C[C@]1(C(=O)OCc2ccccc2)CCC[C@]2(C)c3cc(OCCC(=O)O)ccc3CC[C@@H]12 | <50% | > 40 µM | – | – | –
COC(=O)[C@@]1(C)CCC[C@]2(C)c3cc(O)ccc3CC[C@@H]12 | <50% | > 40 µM | 86% | – | –
C=CC(=O)Oc1ccc2c(c1)[C@@]1(C)CCC[C@](C)(C(=O)NC)[C@@H]1CC2 | <50% | > 40 µM | – | – | –
COC(=O)[C@@]1(C)CCC[C@]2(C)c3cc(OC)ccc3CC[C@@H]12 | <50% | > 40 µM | – | – | –
COC(=O)[C@@]1(C)CCC[C@]2(C)c3cc(OC(=O)C(C)C)ccc3CC[C@@H]12 | <50% | > 40 µM | – | – | –
COC(=O)[C@@]1(C)CCC[C@]2(C)c3cc(OC(C)=O)ccc3CC[C@@H]12 | <50% | > 40 µM | – | 30% | –
CC(C)c1c(O)ccc2c1CC[C@H]1C(C)(C)CCC[C@]21C [TOTAROL] | <50% | 21 µM | – | – | –
COC(=O)[C@@]1(C)CCC[C@]2(C)c3cc(OC(=O)CCCC(=O)O)ccc3CC[C@@H]12 | <50% | > 40 µM | – | – | –
COC(=O)[C@@]1(C)CCC[C@]2(C)c3cc(OC(=O)CCCCCBr)ccc3CC[C@@H]12 | <50% | > 40 µM | – | – | –
COC(=O)[C@@]1(C)CCC[C@]2(C)c3cc(OC(=O)CCBr)ccc3CC[C@@H]12 | <50% | > 40 µM | – | – | Active
C[C@]1(C(=O)OCc2ccccc2)CCC[C@]2(C)c3cc(O)ccc3CC[C@@H]12 | <50% | > 40 µM | – | – | –
C[C@]1(C(=O)O)CCC[C@]2(C)c3cc(OC(=O)CCC(=O)O)ccc3CC[C@@H]12 | <50% | > 40 µM | – | – | –
C=CC(=O)Oc1ccc2c(c1)[C@@]1(C)CCC[C@](C)(C(=O)OCc3ccccc3)[C@@H]1CC2 | <50% | > 40 µM | – | – | –
COC(=O)[C@@]1(C)CCC[C@]2(C)c3cc(OC(=O)CCCCBr)ccc3CC[C@@H]12 | <50% | > 40 µM | – | – | –
COC(=O)[C@@]1(C)CCC[C@]2(C)c3cc(OC(=O)CCCBr)ccc3CC[C@@H]12 | <50% | > 40 µM | – | – | –
